Test results as given in ChEMBL document CHEMBL1147048, “Identification of anti-prion compounds as efficient inhibitors of polyglutamine protein aggregation in a zebrafish model” (J Biol Chem, 2007).
Calls of active or inactive are those of the source. The rule behind the calls is not given here.

How the values were obtained:
[1] = Suppression of aggregation of poly Q102-GFP protein expressed in zebrafish embryo at 10 uM by filter trap assay
Procedure, shortened: (§1)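 AB wild-type embryos were injected at the 1-2 cell stage with Q102-GFP mRNA. They were then kept in E3 with 1% DMSO plus compound (isoproterenol dissolved in water), with the chorion disrupted; controls received solvent alone. After 24 h at 28.5 °C, lysates were heated in 4% SDS/100 mM DTT, filtered through 0.2 µm cellulose acetate, probed with anti-GFP and quantified by densitometry. Solvent control was set to 100%; n=3-5 injections.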

Danio rerio [2] = organism: Danio rerio; assay: Suppression of inclusion formation in zebrafish embryo expressing poly Q102-GFP protein after 24 hrs at 1 uM; type: functional, organism-based
[3] = Suppression of aggregation of poly Q102-GFP mutant expressed in zebrafish embryo by filter trap assay; procedure, shortened: as §1
[4] = Inhibition of detergent insoluble aggregation of mutant poly Q102-GFP expressed in zebrafish embryo at 50 uM by filter trap assay; procedure, shortened: as §1
Danio rerio [5] = organism: Danio rerio; assay: Effect on suppression of abnormal morphology and death of zebrafish embryo expressing Q102-GFP; type: organism-based; conditions: in vivo
N2a = assay: Inhibition of aggregation of poly Q102-GFP in mouse N2a cells by filter trap assay; type: cell-based

Compound: CC(C)NCC(O)c1ccc(O)c(O)c1 (centres undefined)
- Activity [1]: inactive

Compound: COc1c(C)c2c(c(O)c1C/C=C(\C)CCC(=O)O)C(=O)OC2
- Activity (Danio rerio [2]): inactive

Compound: Nc1c(/N=N/c2ccc(-c3ccc(/N=N/c4cc(S(=O)(=O)O)c5ccccc5c4N)cc3)cc2)cc(S(=O)(=O)O)c2ccccc12
- Activity [3]: Active

Compound: O=C(N/N=C/c1ccc2ccccc2c1)c1ccc(O)c(O)c1
- Activity [4]: Active
- Activity (Danio rerio [5]): Not Active
- Activity (N2a): Active

Compound: Cc1cc(O)c(C)c2sc(N)nc12
- Activity (Danio rerio [5]): Not Active
- Activity (N2a): Active
- Activity [3]: Active

Compound: O=C(N/N=C/c1ccc2ccccc2c1)c1cccc(Cl)c1
- Activity [4]: Active
- Activity (Danio rerio [5]): Not Active
- Activity (N2a): Active

Compound: COc1cc(/C=N/N=C(N)N)ccc1OCc1c(C)c(C)c(Br)c(C)c1C.Cl
- Activity (Danio rerio [5]): Not Active
- Activity (N2a): Active
